# Screening results from PubChem BioAssay.
# Most compounds without a hit are left out; they make up all but 1.4% or so of the library.
# ATG4B inhibitor – ATG4B (human) cysteine protease inhibition; ATG4B cleavage of LC3-PLA2, NBD-HPC fluorescence, 1 h; inhibition, % at 8.33 µM; actives 0.51% (n = 340,000); AID 504462; in the data active = inhibition above about 40%
# Target sequence (Q9Y4P1 whole entry, looked up): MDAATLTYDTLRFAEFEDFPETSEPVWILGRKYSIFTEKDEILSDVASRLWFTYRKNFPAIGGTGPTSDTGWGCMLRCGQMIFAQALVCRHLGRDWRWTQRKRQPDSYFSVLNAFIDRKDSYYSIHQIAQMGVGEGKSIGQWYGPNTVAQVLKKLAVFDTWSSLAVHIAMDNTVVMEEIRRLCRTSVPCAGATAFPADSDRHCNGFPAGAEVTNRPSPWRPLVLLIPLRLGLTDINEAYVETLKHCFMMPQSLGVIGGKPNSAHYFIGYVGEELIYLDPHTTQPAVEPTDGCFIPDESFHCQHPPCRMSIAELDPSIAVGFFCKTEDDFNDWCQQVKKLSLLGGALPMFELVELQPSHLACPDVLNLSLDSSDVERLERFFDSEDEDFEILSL
# Diaphorase act – counter-screen for diaphorase-based assays: diaphorase activators and chemical reducers; Diaphorase/resazurin coupled assay, resorufin fluorescence, 16 min; active compounds read high; 1 = vehicle wells, 0 = NADH-free wells; activation factor at 20 µM; actives 0.005% (n = 190,000);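 active = diaphorase activity raised at least twofold by the compound at 20 µM; inactive = activation factor below 2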
#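 Material: Purified diaphorase enzyme from Clostridium kluyveri | Buffer or medium: 50 mM HEPES pH 7.4 with 4.542 mM MgCl2, 0.005% Tween 20 | Times: 16 min enzyme reaction, ambient temperature | Signal: Red resorufin fluorescence at 544/590 nm excitation/emission | Measure: Increased resorufin signal from activators or reducing compounds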
# HKDC1 inhibitor – blocks human hexokinase HKDC1 activity; AID 493160; actives 0.16% (n = 340,000); recombinant HKDC1, G6PDH/diaphorase resazurin coupled fluorescence; inhibition, % at 20 µM; Q2TB90;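 active = inhibition above about 35% when tested at 20 µM, limit read from the data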
#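 System: Recombinant HKDC1 hexokinase | Amount: HKDC1 at 5 µg/mL | Reagent: Glucose with 1 mM ATP | Doses: Single 20 µM dose | Incubation: Reaction time 90 min, room temperature, protected from light | Signal: Coupled resazurin fluorescence, excitation 525 nm, emission 613 nm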
# Fh CTSL1 inh – cathepsin L1 inhibition, PFM18AAP counter-screen | recombinant F. hepatica cathepsin L1, Z-Leu-Arg-MCA fluorescence | inhibition, % at 5.96 µM | actives 0.49% (n = 300,000);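 active = inhibition above the mean of all tested compounds plus 3 SD, set per screening campaign, cut at about 17% in these data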
# Diaph inh CS – inhibits diaphorase or chemically oxidizes, flagging diaphorase assay artifacts; actives 0.69% (n = 190,000); diaphorase resazurin-to-resorufin fluorescence, NADH, 16 min; bacterial (C. kluyveri) enzyme, not human; AID 1217; inhibition, % at 20 µM;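 active = primary screen inhibition at 20 µM above a set limit, cut at about 50% in these data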
#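 Test system: bacterial diaphorase enzyme (C. kluyveri); Quantity: 0.14 U/mL diaphorase, enzyme working solution; Times: reaction incubation of 16 min at room temperature; Measured by: fluorescence of resorufin formed from resazurin, Ex 544/Em 590 nm; Benchmarks: positive control minus NADH, DMSO neutral control.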
# Numbers stand for hits; i = inactive; nt = no result shown.
SMILES,ATG4B inhibitor,Diaphorase act,HKDC1 inhibitor,Fh CTSL1 inh,Diaph inh CS
COc1cc(C(=O)Oc2c(CN3CCOCC3)cc(Cl)c3cccnc23)cc(OC)c1OC,i,i,i,i,58
[N-]=[N+]=CC(=O)CNC(=O)[C@@H](Cc1ccccc1)N1C(=O)c2ccccc2C1=O,i,i,i,43,i
O=C1c2cccc3c(N4CCCCC4)ccc(c23)C(=O)N1c1cccc(O)c1,i,i,i,i,60
CCCCn1c(Cc2ccccc2)nnc1SCC(=O)Nc1cc(C)on1,i,i,i,i,59
N/C(=N\OC(=O)c1ccccc1Cl)c1ccc(Cl)cc1,i,i,i,i,i
COC(=O)C(NC(=O)CN1C(=O)c2ccccc2C1=O)c1ccc(O)c(OC)c1 (stereo not given),i,nt,i,17,nt
CCOC(=O)c1[nH]cnc1C(=O)N1CCC(C)CC1,i,nt,i,nt,nt
CN(CC(=O)Nc1ccccc1Br)CC(=O)Nc1ccccc1-c1ccccc1,i,nt,i,nt,nt
CCOC(=O)/C(=C/c1ccco1)NC(=O)c1ccc(Br)o1,i,i,i,i,i
NC(=O)c1ccccc1NC(=O)COC(=O)CSCc1cccc(Cl)c1,i,nt,i,nt,nt
CCCN1CCc2c(sc(NC(=O)CCS(=O)(=O)c3ccccc3)c2C(=O)OC)C1,i,nt,i,27,nt
CC(=O)c1c(NCc2ccccc2)nc(=O)n(-c2ccccc2)c1C,i,i,i,i,i
CCOC(=O)c1c(C)oc2c1c1c(c3ccccc32)OCN(Cc2cccnc2)C1,i,i,i,nt,53
CN(C(=O)c1cccc(NC(=O)Cc2ccc(NC(=O)C3CCCN(C(=O)C4CCC4)C3)cc2)c1)C1CCCCC1 (stereo not given),i,nt,i,nt,nt
COc1ccccc1N1CCN(Cc2cc(Br)c(O)c3ncccc23)CC1,i,i,i,i,58
O=C(Cc1cccc(NC(=O)C2CCN(C(=O)C3CCC3)CC2)c1)Nc1cccc(C(=O)N2CCOCC2)c1,i,nt,i,nt,nt
CC(C)C[C@H](N)c1nnc(SCC(=O)Nc2ccc(Br)cc2)o1,i,nt,i,91,nt
COc1ccc2[nH]c(=O)c(C(c3nnnn3CC3CCCO3)N3CCc4ccccc4C3)cc2c1 (stereo not given),i,i,i,i,52
O=C1OC(Nc2cc(Br)cc3cccnc23)c2ccccc21 (stereo not given),i,i,i,98,i
N#Cc1c2n(c3c(=O)[nH]cnc13)CCCC2,i,i,i,i,i
O=C1C[C@H](NC(=O)OCc2ccccc2)CO1,i,nt,i,nt,nt
CSc1nc(N(CCO)CCO)c2sc3nc(-c4ccco4)c4c(c3c2n1)CCC4,i,i,37,nt,54
C#CCOCCOCCOCCNc1nc(N2CCN(C(=O)CCCCCCCCCCNC(=O)[C@H](CCCCN)n3cc(CCCC(=O)O)nn3)CC2)nc(N2CCN(C(=O)CCCCCCCCCCNC(=O)[C@H](CCCN=C(N)N)n3cc(C[C@@H](C)CC)nn3)CC2)n1,i,nt,i,i,nt
O=C(NCCCO)c1ccc2nc(-c3ccco3)c(-c3ccco3)nc2c1,i,i,i,nt,i
CCn1c(SCC(=O)c2ccc3c(c2)OCCO3)nnc1-c1ccco1,i,i,i,17,i
SMILES,ATG4B inhibitor,Diaphorase act,HKDC1 inhibitor,Fh CTSL1 inh,Diaph inh CS
NC(=O)C1=C[C@H](c2csc3ccccc23)C[C@H](OCCCCO)O1,i,i,i,i,56
COc1cc(CNc2ccc3[nH]c(=O)[nH]c3c2)cc(Cl)c1OCC(=O)NC(C)(C)C,i,i,i,i,73
C/C(=N/Nc1ccccc1[N+](=O)[O-])c1ccc(C)c([N+](=O)[O-])c1,i,nt,i,nt,nt
CNC(=O)/C(=C\c1ccco1)NC(=O)c1ccco1,i,nt,i,i,nt
COc1cccc(N2C(=O)N(c3ccccc3Cl)C3CS(=O)(=O)CC32)c1 (stereo not given),i,i,i,17,i
COCc1cc(CN2CCCC2)c(O)c2ncccc12,i,i,i,i,i
CCCCn1c(SCC(=O)Nc2cc(C)on2)nnc1-c1cccs1,i,nt,i,i,nt
O=C(NCCO)Nc1ccc2nc(-c3ccco3)c(-c3ccco3)nc2c1,nt,i,nt,i,74
O=C(COc1ccccc1Cl)NCCCNC(=O)c1ccco1,i,nt,i,i,nt
CCOC(=O)c1sc2ccccc2c1OC(=O)c1ccccc1,i,i,i,i,i
COc1cccc(C(C(=O)NCC2CCCO2)N(C(=O)Cn2nnc3ccccc32)c2ccc(NC(C)=O)cc2)c1 (stereo not given),i,nt,i,i,nt
CCOC(=O)Cn1cc(C#N)c2ccccc21,i,i,i,i,i
O=C(c1cccc(-c2ccccc2)c1)N1CC[C@@H](N2CCC(O)CC2)[C@H](O)C1,i,nt,i,i,nt
CCOC(=O)COn1c(=O)c(-c2ccc(C)cc2)[n+]([O-])c2ccccc21,i,nt,i,20,nt
Cc1ccc(C(=O)NC(=C(Cl)Cl)S(=O)(=O)c2ccc(C)cc2)cc1,i,i,i,i,i
Cn1c(N)c(C(=O)CSc2nnc(C3CC3)n2N)c(=O)n(C)c1=O,i,nt,i,nt,nt
COc1cc(/C=C2\SC(=Nc3ccccc3)NC2=O)cc(Cl)c1O,i,nt,i,i,nt
Cc1cc(-c2n[nH]c(=S)n2/N=C/c2cccc(O)c2)n[nH]1,i,nt,i,i,nt
CCCCn1c(N)c(N(CCOC)C(=O)CSc2nnc(-c3ccncc3)n2CCC)c(=O)[nH]c1=O,i,nt,i,i,nt
COc1ccc(N2CCN(C(=O)c3cc([N+](=O)[O-])ccc3N3CCN(CCO)CC3)CC2)cc1,i,nt,i,i,nt
O=C(N[C@@H]1c2ccccc2CC[C@@H]1OCc1ccccc1)c1ccc(C(F)(F)F)cc1,i,nt,i,nt,nt
OC1Cc2ccccc2C1Nc1cccc(C(F)(F)F)c1 (stereo not given),i,nt,i,nt,nt
COc1cc(NC(c2ccccc2)c2ccccc2)cc(OC)c1OC,i,i,i,i,77
Cc1ccc(-n2c(O)c(C=Nc3ccccc3-c3n[nH]c(=S)[nH]c3=O)c3ccccc3c2=O)cc1C,i,i,i,nt,76
CCc1nc2ccc(C(=O)Nc3ccc(NC(C)=O)cc3)cc2nc1CC,i,i,i,i,i
SMILES,ATG4B inhibitor,Diaphorase act,HKDC1 inhibitor,Fh CTSL1 inh,Diaph inh CS
COc1ccc(CCNC(=O)[C@H](C)N2C(=O)N3CCc4c([nH]c5ccccc45)[C@@]3(C)C2=O)cc1,i,nt,i,i,nt
OCCN1CCN(Cc2cc(Cl)c3cccnc3c2O)CC1,i,i,i,i,69
C#CCOCCOCCOCCNc1nc(N2CCN(C(=O)CCCCCCCCCCNC(=O)[C@@H](CCSC)n3cc(CCO)nn3)CC2)nc(N2CCN(C(=O)CCCCCCCCCCNC(=O)[C@H]([C@@H](C)CC)n3cc(CCCCCN)nn3)CC2)n1,45,nt,i,i,nt
CC1=CC(=O)C(C(C)C)=C/C1=N/OS(=O)(=O)c1ccccc1,i,nt,i,17,nt
CSc1ccccc1OCc1cc(C(=O)N[C@H]2CCCCNC2=O)no1,i,nt,i,i,nt
Cc1cc([N+](=O)[O-])nn1CC(=O)NNC(=S)Nc1ccc([N+](=O)[O-])cc1,i,i,i,i,62
COc1cc(OC)c(N(C)C(=O)c2cc3c(s2)-c2ccccc2S(=O)(=O)C3)cc1Cl,i,nt,i,i,nt
Cc1ccccc1NS(=O)(=O)c1ccc(C(=O)N2CCC2)cc1,i,nt,i,19,nt
CC(Sc1nc2ccccc2c(=O)n1C)C(=O)N(C)C1CCCCC1 (stereo not given),i,nt,i,i,nt
O=c1[nH]c2cccc(F)c2n2cccc12,i,nt,i,i,nt
NC(=O)c1ccc(-c2ccc(Br)cc2)o1,i,i,i,i,i
